# Data: ChEMBL document CHEMBL1144674, “Synthesis and pharmacological activity of aminoindanone dimers and related compounds” (Bioorg Med Chem, 2008)
# Tests used:
# Cavia porcellus [1] = organism: Cavia porcellus; test: Inhibition of CaCl2-induced contraction in potassium-depolarized guinea pig ileal smooth muscle at 10 uM; format: functional
# Method in brief: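 Guinea-pig ileum segments (2.5 cm) in high-K+ (45 mM KCl), Ca-free Krebs at 37 °C, gassed 95% O2/5% CO2, 1.5 g resting tension, isometric recording. CaCl2 raised bath Ca to 2.5 mM to give a sustained contracture. Compound at 1×10^-5 M in 0.5% DMSO/water added once contraction stabilised. Nifedipine 1×10^-8 M was the positive control. Mean ± SEM, n = animals.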
# [2] = Inhibition of CaCl2-induced contraction in potassium depolarized-guinea pig ileal smooth muscle; format: functional, Cavia porcellus
# Cavia porcellus [3] = organism: Cavia porcellus; conditions: 10 nM
SMILES,inhibition (Cavia porcellus [1]) [%],EC50 [2] [µM],further results
C=CCN(C1=CC(=O)c2ccccc21)C1CCc2ccccc21 (racemic),20.9,–,–
O=C1C=C(NC2CCc3ccccc32)c2ccccc21 (racemic),30,–,–
Cc1c(O)c2c(c(C)c1CCO)C(=O)C(C)(C)C2 [ONITIN],–,100,–
CC(=O)N(C1=CC(=O)c2ccccc21)C1CCc2ccccc21 (racemic),18.3,–,–
COC(=O)C1=C(C)NC(C)=C(C(=O)OC)C1c1ccccc1[N+](=O)[O-],–,–,inhibition (Cavia porcellus [3]): 48.1%
Cc1c(O)c2c(c(C)c1CCO)C(=O)C(C)(O)C2 (stereo unspecified) [ONITISIN],–,2000,–
